Data on 2 compounds can be found in ChEMBL document CHEMBL5696442, “Discovery of type II inhibitors of TGFβ-activated kinase 1 (TAK1) and mitogen-activated protein kinase kinase kinase kinase 2 (MAP4K2)” (J Med Chem, 2015).

Holding throughout (format): cell-based
Test [1] addresses Dual specificity mitogen-activated protein kinase kinase 2 (Homo sapiens) (UniProt P36507). Nature of the test: Inhibition of MAP2K2 Lys2 labeling site in human A-375 cells at 0.05 uM by KiNativ Profiling analysis relative to control.
Test [2] concerns the target Serine/threonine-protein kinase 24 (Homo sapiens) (UniProt Q9Y6E0). Nature of the test: Inhibition of MST3 Lys2 labeling site harbouring DIKAANVLLSEHGEVK in human A-375 cells at 0.5 uM by KiNativ Profiling analysis relative to control.
The target in test [3] is T1, Mixed lineage kinase domain-like protein (Homo sapiens) (UniProt Q8NB16).
T1 sequence (whole entry): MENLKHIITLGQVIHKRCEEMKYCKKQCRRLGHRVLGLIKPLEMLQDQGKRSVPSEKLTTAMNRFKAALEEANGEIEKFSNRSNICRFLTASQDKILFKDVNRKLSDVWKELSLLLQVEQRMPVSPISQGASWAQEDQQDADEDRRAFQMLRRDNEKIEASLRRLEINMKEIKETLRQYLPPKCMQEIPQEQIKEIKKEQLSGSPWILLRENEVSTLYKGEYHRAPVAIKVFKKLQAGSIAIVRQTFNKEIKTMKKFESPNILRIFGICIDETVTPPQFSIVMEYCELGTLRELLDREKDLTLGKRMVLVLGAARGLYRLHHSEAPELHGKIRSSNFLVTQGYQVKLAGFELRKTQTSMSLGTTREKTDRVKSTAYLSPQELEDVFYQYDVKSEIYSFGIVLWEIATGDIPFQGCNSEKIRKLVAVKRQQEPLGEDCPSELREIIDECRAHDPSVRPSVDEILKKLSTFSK
Nature of the test: Inhibition of MLKL Lys1 labeling site in human A-375 cells at 0.05 uM by KiNativ Profiling analysis relative to control.

The target in test [4] is T2, Kinase suppressor of Ras 2 (Homo sapiens) (UniProt Q6VAB6).
T2 sequence (whole entry): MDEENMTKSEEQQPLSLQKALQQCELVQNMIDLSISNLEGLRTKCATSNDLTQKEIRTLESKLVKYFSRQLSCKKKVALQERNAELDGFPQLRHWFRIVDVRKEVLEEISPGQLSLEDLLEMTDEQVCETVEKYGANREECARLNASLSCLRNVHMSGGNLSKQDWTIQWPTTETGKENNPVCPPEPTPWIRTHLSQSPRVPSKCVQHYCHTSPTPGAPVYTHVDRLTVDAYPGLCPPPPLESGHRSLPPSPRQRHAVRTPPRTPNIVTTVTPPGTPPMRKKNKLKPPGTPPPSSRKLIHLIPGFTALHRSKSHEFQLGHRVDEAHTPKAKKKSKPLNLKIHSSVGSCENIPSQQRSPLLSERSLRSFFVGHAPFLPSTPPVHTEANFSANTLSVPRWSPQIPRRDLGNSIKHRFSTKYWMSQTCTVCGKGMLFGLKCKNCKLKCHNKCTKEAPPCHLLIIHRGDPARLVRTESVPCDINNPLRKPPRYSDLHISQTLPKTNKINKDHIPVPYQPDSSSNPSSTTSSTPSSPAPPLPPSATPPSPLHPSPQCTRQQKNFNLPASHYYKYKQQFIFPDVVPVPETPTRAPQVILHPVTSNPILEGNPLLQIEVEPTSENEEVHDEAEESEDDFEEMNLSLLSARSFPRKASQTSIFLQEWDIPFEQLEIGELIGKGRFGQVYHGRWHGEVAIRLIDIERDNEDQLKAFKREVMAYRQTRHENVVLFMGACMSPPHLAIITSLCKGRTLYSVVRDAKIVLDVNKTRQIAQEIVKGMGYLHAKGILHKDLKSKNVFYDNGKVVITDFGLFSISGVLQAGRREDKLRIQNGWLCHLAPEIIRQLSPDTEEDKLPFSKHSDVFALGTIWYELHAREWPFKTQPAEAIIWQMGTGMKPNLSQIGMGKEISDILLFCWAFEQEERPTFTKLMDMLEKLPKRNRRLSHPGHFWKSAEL
Briefly: Inhibition of KSR2 ACT labeling site in human A-375 cells at 0.05 uM by KiNativ Profiling analysis relative to control.

Test [5] has as its target Cyclin-dependent kinase 18 (Homo sapiens) (UniProt Q07002). Nature of the test: Inhibition of PCTAIRE3 Lys1 labeling site harbouringSKLTENLVALKEIR in human A-375 cells at 0.5 uM by KiNativ Profiling analysis relative to control. The method in brief: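 Live A375 melanoma cells were treated with compound at 5 or 0.5 μM, then lysed. Lysates were labeled with a lysine-reactive ATP or ADP-biotin probe. Read-out was the compound's protection of kinase labeling sites from probe labeling (KiNativ).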

Test [6] deals with Serine/threonine-protein kinase 24 (Homo sapiens) (UniProt Q9Y6E0). Briefly: Inhibition of MST3 Lys2 labeling site harbouring DIKAANVLLSEHGEVK in human A-375 cells at 0.05 uM by KiNativ Profiling analysis relative to control.
Chain of Serine/threonine-protein kinase 24 (Homo sapiens) (Q9Y6E0 whole entry, looked up, the tested form may be a part): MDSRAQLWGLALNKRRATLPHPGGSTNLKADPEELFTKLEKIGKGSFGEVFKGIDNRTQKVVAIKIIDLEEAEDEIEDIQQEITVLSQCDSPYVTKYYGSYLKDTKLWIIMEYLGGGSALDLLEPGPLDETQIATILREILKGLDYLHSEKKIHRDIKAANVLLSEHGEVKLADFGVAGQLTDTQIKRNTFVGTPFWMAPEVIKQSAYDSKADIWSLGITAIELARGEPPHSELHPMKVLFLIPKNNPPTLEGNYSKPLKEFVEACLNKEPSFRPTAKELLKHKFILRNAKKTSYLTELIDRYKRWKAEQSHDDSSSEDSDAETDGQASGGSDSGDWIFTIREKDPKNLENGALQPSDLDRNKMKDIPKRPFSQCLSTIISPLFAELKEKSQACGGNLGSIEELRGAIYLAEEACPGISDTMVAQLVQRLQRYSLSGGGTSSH
In test [7] the target is DNA-PK/Ku70/Ku85 (Homo sapiens) (UniProt P78527+P12956+P13010). Briefly: Inhibition of DNAPK ATP labeling site harbouring GHDEREHPFLVKGGEDLR in human A-375 cells at 0.5 uM by KiNativ Profiling analysis relative to control. Summed up:
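Live A375 melanoma cells were treated with compound at 0.5 or 5 μM, then lysed. Lysates were labeled with a lysine-reactive ATP or ADP-biotin probe. The read-out was protection of each kinase probe-labeling site from labeling, relative to control.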

The target in test [8] is Serine/threonine-protein kinase WNK1 (Homo sapiens) (UniProt Q9H4A3). Nature of the test: Inhibition of Wnk1 ATP Loop labeling site in human A-375 cells at 0.5 uM by KiNativ Profiling analysis relative to control.
Chain of Serine/threonine-protein kinase WNK1 (Homo sapiens) (Q9H4A3 whole entry, looked up): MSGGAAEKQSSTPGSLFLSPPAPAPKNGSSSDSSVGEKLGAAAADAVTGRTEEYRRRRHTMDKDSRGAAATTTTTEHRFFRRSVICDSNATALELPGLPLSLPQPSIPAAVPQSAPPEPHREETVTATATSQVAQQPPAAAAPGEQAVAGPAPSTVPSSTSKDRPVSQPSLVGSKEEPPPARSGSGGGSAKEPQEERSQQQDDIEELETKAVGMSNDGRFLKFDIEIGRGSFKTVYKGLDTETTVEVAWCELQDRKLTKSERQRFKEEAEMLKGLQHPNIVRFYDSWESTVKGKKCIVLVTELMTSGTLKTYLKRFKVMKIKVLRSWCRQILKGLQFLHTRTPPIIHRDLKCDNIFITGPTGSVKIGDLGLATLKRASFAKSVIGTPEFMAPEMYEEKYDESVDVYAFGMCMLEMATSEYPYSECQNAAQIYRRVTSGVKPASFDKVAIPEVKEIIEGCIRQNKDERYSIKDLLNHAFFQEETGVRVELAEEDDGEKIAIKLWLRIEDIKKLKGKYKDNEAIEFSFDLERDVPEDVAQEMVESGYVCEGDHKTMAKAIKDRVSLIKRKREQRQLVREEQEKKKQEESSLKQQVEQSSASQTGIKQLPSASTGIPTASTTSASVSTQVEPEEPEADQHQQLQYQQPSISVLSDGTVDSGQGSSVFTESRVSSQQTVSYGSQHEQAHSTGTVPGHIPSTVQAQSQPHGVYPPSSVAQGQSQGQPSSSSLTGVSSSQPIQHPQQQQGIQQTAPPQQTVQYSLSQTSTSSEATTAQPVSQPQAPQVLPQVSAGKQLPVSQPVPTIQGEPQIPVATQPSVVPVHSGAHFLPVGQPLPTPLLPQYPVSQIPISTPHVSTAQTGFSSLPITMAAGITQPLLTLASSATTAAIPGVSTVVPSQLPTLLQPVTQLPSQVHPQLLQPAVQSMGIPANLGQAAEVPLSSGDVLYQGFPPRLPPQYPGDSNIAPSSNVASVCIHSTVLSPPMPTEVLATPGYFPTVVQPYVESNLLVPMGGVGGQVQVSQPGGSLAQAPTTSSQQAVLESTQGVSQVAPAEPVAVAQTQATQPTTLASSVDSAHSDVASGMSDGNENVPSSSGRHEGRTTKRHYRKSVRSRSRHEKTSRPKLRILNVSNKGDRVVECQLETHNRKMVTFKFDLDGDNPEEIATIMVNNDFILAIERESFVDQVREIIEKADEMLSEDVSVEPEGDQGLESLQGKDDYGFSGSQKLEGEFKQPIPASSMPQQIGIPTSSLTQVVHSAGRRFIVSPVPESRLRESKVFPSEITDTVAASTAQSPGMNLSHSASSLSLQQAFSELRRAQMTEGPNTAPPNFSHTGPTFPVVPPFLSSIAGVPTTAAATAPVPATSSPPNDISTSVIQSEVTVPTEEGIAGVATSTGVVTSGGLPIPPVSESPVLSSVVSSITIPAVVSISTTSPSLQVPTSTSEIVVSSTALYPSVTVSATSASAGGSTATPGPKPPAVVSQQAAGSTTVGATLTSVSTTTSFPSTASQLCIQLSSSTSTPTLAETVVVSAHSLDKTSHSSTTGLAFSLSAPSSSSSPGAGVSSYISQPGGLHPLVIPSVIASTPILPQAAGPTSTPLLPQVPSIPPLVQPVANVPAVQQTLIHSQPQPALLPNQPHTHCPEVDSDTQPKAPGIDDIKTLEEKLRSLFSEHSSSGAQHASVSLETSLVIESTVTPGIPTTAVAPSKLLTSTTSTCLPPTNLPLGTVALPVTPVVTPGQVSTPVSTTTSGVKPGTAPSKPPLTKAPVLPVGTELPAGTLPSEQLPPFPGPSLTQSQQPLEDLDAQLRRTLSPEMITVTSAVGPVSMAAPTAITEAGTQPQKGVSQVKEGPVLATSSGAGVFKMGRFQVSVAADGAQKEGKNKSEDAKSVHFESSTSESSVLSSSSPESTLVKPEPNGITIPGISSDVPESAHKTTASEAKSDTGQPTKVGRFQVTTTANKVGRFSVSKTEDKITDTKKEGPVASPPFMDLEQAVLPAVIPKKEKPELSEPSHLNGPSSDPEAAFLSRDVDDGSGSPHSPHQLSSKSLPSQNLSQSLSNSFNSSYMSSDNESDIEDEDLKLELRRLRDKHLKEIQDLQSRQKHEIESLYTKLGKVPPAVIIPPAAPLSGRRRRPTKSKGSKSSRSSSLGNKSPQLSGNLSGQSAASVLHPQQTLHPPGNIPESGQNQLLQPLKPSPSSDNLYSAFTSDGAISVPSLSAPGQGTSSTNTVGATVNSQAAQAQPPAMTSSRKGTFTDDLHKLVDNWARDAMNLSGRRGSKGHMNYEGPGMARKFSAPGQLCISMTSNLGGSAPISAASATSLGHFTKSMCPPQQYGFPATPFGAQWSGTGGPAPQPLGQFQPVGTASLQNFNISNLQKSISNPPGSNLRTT
Test [9] addresses Mitogen-activated protein kinase kinase kinase kinase 4 (Homo sapiens, UniProt O95819). Nature of the test: Inhibition of ZC1 Lys2 labeling site in human A-375 cells at 0.5 uM by KiNativ Profiling analysis relative to control.
Test [10] addresses T3, Serine/threonine-protein kinase NLK (Homo sapiens) (UniProt Q9UBE8).
T3 sequence (whole entry): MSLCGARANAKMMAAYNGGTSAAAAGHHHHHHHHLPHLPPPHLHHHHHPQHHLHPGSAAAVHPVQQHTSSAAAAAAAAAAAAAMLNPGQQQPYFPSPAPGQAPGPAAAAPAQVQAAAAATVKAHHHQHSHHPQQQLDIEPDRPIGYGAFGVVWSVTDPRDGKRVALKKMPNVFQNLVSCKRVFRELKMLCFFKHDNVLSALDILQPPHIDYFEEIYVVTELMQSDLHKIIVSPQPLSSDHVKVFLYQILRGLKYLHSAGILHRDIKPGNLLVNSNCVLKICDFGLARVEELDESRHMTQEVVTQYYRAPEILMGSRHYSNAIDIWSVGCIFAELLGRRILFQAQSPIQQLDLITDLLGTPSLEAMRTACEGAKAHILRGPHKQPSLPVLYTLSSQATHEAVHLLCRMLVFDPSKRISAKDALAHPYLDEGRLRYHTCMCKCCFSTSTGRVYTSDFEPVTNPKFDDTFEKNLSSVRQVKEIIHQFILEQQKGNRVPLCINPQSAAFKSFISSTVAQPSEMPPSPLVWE
Briefly: Inhibition of NLK Lys2 labeling site in human A-375 cells at 0.05 uM by KiNativ Profiling analysis relative to control.

Structures are written as SMILES.

Chain of Mitogen-activated protein kinase kinase kinase kinase 4 (O95819 2-1239 limits assumed): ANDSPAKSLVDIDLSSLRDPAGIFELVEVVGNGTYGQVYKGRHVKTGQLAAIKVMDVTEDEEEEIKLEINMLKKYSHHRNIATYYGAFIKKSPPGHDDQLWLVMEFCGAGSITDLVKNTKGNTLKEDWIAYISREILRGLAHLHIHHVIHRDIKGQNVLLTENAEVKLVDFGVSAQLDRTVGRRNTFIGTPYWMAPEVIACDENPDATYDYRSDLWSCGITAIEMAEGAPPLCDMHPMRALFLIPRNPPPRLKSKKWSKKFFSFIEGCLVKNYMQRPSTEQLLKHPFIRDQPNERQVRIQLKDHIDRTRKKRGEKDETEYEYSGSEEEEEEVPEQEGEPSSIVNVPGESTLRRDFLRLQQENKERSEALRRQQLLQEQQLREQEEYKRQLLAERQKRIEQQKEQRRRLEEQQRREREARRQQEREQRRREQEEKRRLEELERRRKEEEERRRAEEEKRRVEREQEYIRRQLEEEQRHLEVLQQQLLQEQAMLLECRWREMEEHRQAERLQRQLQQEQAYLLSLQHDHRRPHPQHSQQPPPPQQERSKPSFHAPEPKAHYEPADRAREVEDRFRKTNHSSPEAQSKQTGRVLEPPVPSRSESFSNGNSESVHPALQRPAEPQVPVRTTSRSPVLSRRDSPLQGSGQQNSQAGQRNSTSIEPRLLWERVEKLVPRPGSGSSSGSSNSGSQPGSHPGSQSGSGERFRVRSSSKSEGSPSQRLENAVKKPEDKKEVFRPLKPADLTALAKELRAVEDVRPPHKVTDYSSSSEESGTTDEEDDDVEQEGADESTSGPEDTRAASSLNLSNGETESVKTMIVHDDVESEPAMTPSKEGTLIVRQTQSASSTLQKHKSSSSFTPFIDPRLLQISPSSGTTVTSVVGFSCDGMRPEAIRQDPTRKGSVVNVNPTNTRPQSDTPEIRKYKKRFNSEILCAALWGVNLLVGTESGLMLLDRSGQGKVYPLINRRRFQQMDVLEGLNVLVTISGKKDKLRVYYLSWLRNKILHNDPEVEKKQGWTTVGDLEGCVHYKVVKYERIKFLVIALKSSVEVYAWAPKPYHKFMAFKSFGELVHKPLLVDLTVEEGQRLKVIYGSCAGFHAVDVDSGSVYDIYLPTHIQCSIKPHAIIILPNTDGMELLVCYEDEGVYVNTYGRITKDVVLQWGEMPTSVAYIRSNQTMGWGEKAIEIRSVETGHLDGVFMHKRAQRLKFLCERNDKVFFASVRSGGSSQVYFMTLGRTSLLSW
Chain of Cyclin-dependent kinase 18 (Homo sapiens) (Q07002 whole entry): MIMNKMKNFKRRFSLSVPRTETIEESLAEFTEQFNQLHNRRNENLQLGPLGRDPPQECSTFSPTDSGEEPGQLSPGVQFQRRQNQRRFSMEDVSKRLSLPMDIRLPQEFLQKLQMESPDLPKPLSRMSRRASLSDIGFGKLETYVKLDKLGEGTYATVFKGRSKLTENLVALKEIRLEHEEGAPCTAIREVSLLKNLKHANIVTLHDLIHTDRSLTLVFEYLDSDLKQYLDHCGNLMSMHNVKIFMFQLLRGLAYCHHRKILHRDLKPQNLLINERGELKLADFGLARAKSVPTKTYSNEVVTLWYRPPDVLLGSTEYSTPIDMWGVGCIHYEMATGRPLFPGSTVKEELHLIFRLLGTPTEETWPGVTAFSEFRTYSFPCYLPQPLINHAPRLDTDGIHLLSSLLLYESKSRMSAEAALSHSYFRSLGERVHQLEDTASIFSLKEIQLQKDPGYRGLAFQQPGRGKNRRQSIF
Chain of Dual specificity mitogen-activated protein kinase kinase 2 (Homo sapiens) (P36507 whole entry): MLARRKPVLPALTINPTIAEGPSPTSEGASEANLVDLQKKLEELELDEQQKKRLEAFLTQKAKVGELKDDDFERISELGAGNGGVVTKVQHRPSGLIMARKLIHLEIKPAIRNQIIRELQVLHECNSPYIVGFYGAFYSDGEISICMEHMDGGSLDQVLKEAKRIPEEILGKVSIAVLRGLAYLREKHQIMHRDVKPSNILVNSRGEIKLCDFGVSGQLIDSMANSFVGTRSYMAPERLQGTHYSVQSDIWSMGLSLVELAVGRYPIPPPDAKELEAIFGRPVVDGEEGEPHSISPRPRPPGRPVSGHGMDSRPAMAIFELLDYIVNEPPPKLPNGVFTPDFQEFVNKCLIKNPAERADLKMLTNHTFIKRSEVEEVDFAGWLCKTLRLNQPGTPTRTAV

By inhibition is commonly meant the change of the read-out against control, counted positive when it falls. In the case of `CCN1CCN(Cc2ccc(NC(=O)c3ccc(C)c(/C=C/c4cnc5[nH]ccc5c4OC)c3)cc2C(F)(F)F)CC1`, the inhibition in [1] is -8.3%; in test [2], 0.2%; in test [3], 12.8%; in [4] it was 8.6%; in test [5], 11.3%; in test [6], 3.2%. Moreover, the inhibition was 9.6% in [7], 15.3% in test [8], 48.1% in test [9] and 13.8% in test [10].
Consider `CCN1CCN(Cc2ccc(NC(=O)c3ccc(C)c(Oc4ccnc5[nH]ccc45)c3)cc2C(F)(F)F)CC1`, for which the inhibition was 6.1% in test [1]; 1.6% in test [2]; 14.8% in [3]; 37% in test [4]; 31.7% in [5]; -2.7% in test [6]. The inhibition in test [7] was 3.6%; in test [8], 11.4%; in [9], 70.8%; in test [10], -5.6%.
